Reference: ChEMBL document CHEMBL4689842, “EUbOPEN Chemogenomics Library wave 1” (2021)
Several values for one entry are separate records, joined by “and”; a condition that tells them apart may be missing. Identical values can stand only once.

System: Fibroblast
Test: Multiplex assay against human fibroblast
Type: toxicity, cell-based
How it was run: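 Values for tubulin, mitochondrial-mass and membrane-permeability phenotypes are per cents of cells with healthy nuclei. These cells were identified by CellPathfinder machine-learning gating of live cells that had been stained at seeding with Hoechst33342, BioTracker Green Microtubule Cytoskeleton Dye, MitoTracker Red and Annexin V Alexa Fluor 680 and imaged on a CQ1 microscope at 37°C and 5% CO2 after compound addition. The gating first set Hoechst high-intensity objects apart from normal cells, then split normal cells into healthy, pyknosed or fragmented nuclei, and pyknosed cells into mitotic or apoptotic.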

[1] = 12 h, 1 µM, compound concentration 1 uM, replicate 1
[2] = 12 h, 1 µM, compound concentration 1 uM, replicate 2
[3] = 12 h, 10 µM, compound concentration 10 uM, replicate 1
[4] = 12 h, 10 µM, compound concentration 10 uM, replicate 2
[5] = 24 h, 1 µM, compound concentration 1 uM, replicate 1
[6] = 24 h, 1 µM, compound concentration 1 uM, replicate 2
[7] = 24 h, 10 µM, compound concentration 10 uM, replicate 1
[8] = 24 h, 10 µM, compound concentration 10 uM, replicate 2
[9] = 48 h, 10 µM, compound concentration 10 uM, replicate 1
[10] = 48 h, 10 µM, compound concentration 10 uM, replicate 2

COCC(=O)NC/C=C/c1ccc2ncnc(Nc3ccc(Oc4ccc(C)nc4)c(C)c3)c2c1 [CP-724714]
Population Apoptotic (%) [1]: 52% and 82%
Population Fragmented Nuclei (%) [1]: 30% and 25%
Population Healthy Nuclei (%) [1]: 51% and 59%
Population Hoechst High Intensity Objects (%) [1]: 14% and 12%
Population Membrane Permeable-Phenotype (%) [1]: 29% and 10%
Population Mitotic Cells (%) [1]: 47% and 17%
Population Normal (%) [1]: 85% and 87%
Population Pyknosed Nuclei (%) [1]: 18%
Total Cell Count [1]: 245 and 254
Population Fragmented Nuclei (%) [2]: 50% and 54%
Population Healthy Nuclei (%) [2]: 33% and 20%
Population Hoechst High Intensity Objects (%) [2]: 27% and 42%
Population Membrane Permeable-Phenotype (%) [2]: 22% and 11%
Population Normal (%) [2]: 72% and 57%
Population Pyknosed Nuclei (%) [2]: 15% and 25%
Population Tubulin-Different-Phenotype (%) [2]: 22% and 44%
Total Cell Count [2]: 73 and 76
Population Apoptotic (%) [3]: 51%
Population Fragmented Nuclei (%) [3]: 33%
Population Healthy Nuclei (%) [3]: 37%
Population Hoechst High Intensity Objects (%) [3]: 14%
Population Membrane Permeable-Phenotype (%) [3]: 14%
Population Mitochondria Different-Phenotype (%) [3]: 50%
Population Mitotic Cells (%) [3]: 48%
Population Normal (%) [3]: 85%
Population Pyknosed Nuclei (%) [3]: 29%
Population Tubulin-Different-Phenotype (%) [3]: 87%
Total Cell Count [3]: 148
Population Apoptotic (%) [4]: 80%
Population Fragmented Nuclei (%) [4]: 18%
Population Healthy Nuclei (%) [4]: 63%
Population Hoechst High Intensity Objects (%) [4]: 11%
Population Membrane Permeable-Phenotype (%) [4]: 37%
Population Mitochondria Different-Phenotype (%) [4]: 94%
Population Mitotic Cells (%) [4]: 20%
Population Normal (%) [4]: 88%
Population Pyknosed Nuclei (%) [4]: 18%
Population Tubulin-Different-Phenotype (%) [4]: 100%
Total Cell Count [4]: 62
Population Apoptotic (%) [5]: 58% and 59%
Population Fragmented Nuclei (%) [5]: 30% and 19%
Population Healthy Nuclei (%) [5]: 51% and 62%
Population Hoechst High Intensity Objects (%) [5]: 14% and 11%
Population Mitotic Cells (%) [5]: 41% and 40%
Population Normal (%) [5]: 85% and 88%
Population Pyknosed Nuclei (%) [5]: 17% and 18%
Total Cell Count [5]: 243 and 259
Population Apoptotic (%) [6]: 37% and 77%
Population Fragmented Nuclei (%) [6]: 55% and 57%
Population Healthy Nuclei (%) [6]: 31% and 21%
Population Hoechst High Intensity Objects (%) [6]: 24% and 51%
Population Membrane Permeable-Phenotype (%) [6]: 16% and 11%
Population Mitochondria Different-Phenotype (%) [6]: 22% and 33%
Population Mitotic Cells (%) [6]: 62% and 22%
Population Normal (%) [6]: 75% and 48%
Population Pyknosed Nuclei (%) [6]: 13% and 21%
Total Cell Count [6]: 77 and 86
Population Apoptotic (%) [7]: 57%
Population Fragmented Nuclei (%) [7]: 34%
Population Healthy Nuclei (%) [7]: 34%
Population Hoechst High Intensity Objects (%) [7]: 14%
Population Membrane Permeable-Phenotype (%) [7]: 16%
Population Mitochondria Different-Phenotype (%) [7]: 69%
Population Mitotic Cells (%) [7]: 42%
Population Normal (%) [7]: 85%
Population Pyknosed Nuclei (%) [7]: 30%
Population Tubulin-Different-Phenotype (%) [7]: 95%
Total Cell Count [7]: 144
Population Apoptotic (%) [8]: 60%
Population Fragmented Nuclei (%) [8]: 16%
Population Healthy Nuclei (%) [8]: 54%
Population Hoechst High Intensity Objects (%) [8]: 11%
Population Membrane Permeable-Phenotype (%) [8]: 51%
Population Mitochondria Different-Phenotype (%) [8]: 96%
Population Mitotic Cells (%) [8]: 40%
Population Normal (%) [8]: 88%
Population Pyknosed Nuclei (%) [8]: 28%
Population Tubulin-Different-Phenotype (%) [8]: 100%
Total Cell Count [8]: 60
Population Apoptotic (%) [9]: 77%
Population Fragmented Nuclei (%) [9]: 35%
Population Healthy Nuclei (%) [9]: 44%
Population Hoechst High Intensity Objects (%) [9]: 14%
Population Membrane Permeable-Phenotype (%) [9]: 10%
Population Mitochondria Different-Phenotype (%) [9]: 41%
Population Mitotic Cells (%) [9]: 22%
Population Normal (%) [9]: 85%
Population Pyknosed Nuclei (%) [9]: 20%
Population Tubulin-Different-Phenotype (%) [9]: 86%
Total Cell Count [9]: 154
Population Apoptotic (%) [10]: 40%
Population Fragmented Nuclei (%) [10]: 34%
Population Healthy Nuclei (%) [10]: 61%
Population Hoechst High Intensity Objects (%) [10]: 8%
Population Membrane Permeable-Phenotype (%) [10]: 14%
Population Mitochondria Different-Phenotype (%) [10]: 34%
Population Mitotic Cells (%) [10]: 60%
Population Normal (%) [10]: 91%
Population Pyknosed Nuclei (%) [10]: 3%
Population Tubulin-Different-Phenotype (%) [10]: 94%
Total Cell Count [10]: 163

COc1cc2ncnc(Nc3ccc(F)c(Cl)c3)c2cc1NC(=O)/C=C/CN1CCCCC1 [DACOMITINIB ANHYDROUS]
Population Apoptotic (%) [1]: 72%
Population Fragmented Nuclei (%) [1]: 33%
Population Healthy Nuclei (%) [1]: 52%
Population Hoechst High Intensity Objects (%) [1]: 17%
Population Membrane Permeable-Phenotype (%) [1]: 6%
Population Mitochondria Different-Phenotype (%) [1]: 8%
Population Mitotic Cells (%) [1]: 27%
Population Normal (%) [1]: 82%
Population Pyknosed Nuclei (%) [1]: 14%
Population Tubulin-Different-Phenotype (%) [1]: 46%
Total Cell Count [1]: 248
Population Apoptotic (%) [2]: 66%
Population Fragmented Nuclei (%) [2]: 56%
Population Healthy Nuclei (%) [2]: 36%
Population Hoechst High Intensity Objects (%) [2]: 57%
Population Membrane Permeable-Phenotype (%) [2]: 12%
Population Mitochondria Different-Phenotype (%) [2]: 25%
Population Mitotic Cells (%) [2]: 33%
Population Normal (%) [2]: 42%
Population Pyknosed Nuclei (%) [2]: 6%
Population Tubulin-Different-Phenotype (%) [2]: 25%
Total Cell Count [2]: 103
Population Apoptotic (%) [3]: 58%
Population Fragmented Nuclei (%) [3]: 30%
Population Healthy Nuclei (%) [3]: 53%
Population Hoechst High Intensity Objects (%) [3]: 14%
Population Membrane Permeable-Phenotype (%) [3]: 7%
Population Mitochondria Different-Phenotype (%) [3]: 3%
Population Mitotic Cells (%) [3]: 41%
Population Normal (%) [3]: 85%
Population Pyknosed Nuclei (%) [3]: 15%
Population Tubulin-Different-Phenotype (%) [3]: 7%
Total Cell Count [3]: 214
Population Apoptotic (%) [4]: 28%
Population Fragmented Nuclei (%) [4]: 47%
Population Healthy Nuclei (%) [4]: 40%
Population Hoechst High Intensity Objects (%) [4]: 35%
Population Membrane Permeable-Phenotype (%) [4]: 20%
Population Mitochondria Different-Phenotype (%) [4]: 16%
Population Mitotic Cells (%) [4]: 71%
Population Normal (%) [4]: 64%
Population Pyknosed Nuclei (%) [4]: 11%
Population Tubulin-Different-Phenotype (%) [4]: 16%
Total Cell Count [4]: 94
Population Apoptotic (%) [5]: 72%
Population Fragmented Nuclei (%) [5]: 28%
Population Healthy Nuclei (%) [5]: 54%
Population Hoechst High Intensity Objects (%) [5]: 30%
Population Mitochondria Different-Phenotype (%) [5]: 22%
Population Mitotic Cells (%) [5]: 28%
Population Normal (%) [5]: 69%
Population Pyknosed Nuclei (%) [5]: 17%
Population Tubulin-Different-Phenotype (%) [5]: 46%
Total Cell Count [5]: 210
Population Apoptotic (%) [6]: 100%
Population Fragmented Nuclei (%) [6]: 51%
Population Healthy Nuclei (%) [6]: 40%
Population Hoechst High Intensity Objects (%) [6]: 57%
Population Membrane Permeable-Phenotype (%) [6]: 5%
Population Mitochondria Different-Phenotype (%) [6]: 16%
Population Mitotic Cells (%) [6]: 0%
Population Normal (%) [6]: 42%
Population Pyknosed Nuclei (%) [6]: 8%
Population Tubulin-Different-Phenotype (%) [6]: 16%
Total Cell Count [6]: 106
Population Apoptotic (%) [7]: 58%
Population Fragmented Nuclei (%) [7]: 32%
Population Healthy Nuclei (%) [7]: 50%
Population Hoechst High Intensity Objects (%) [7]: 18%
Population Membrane Permeable-Phenotype (%) [7]: 6%
Population Mitochondria Different-Phenotype (%) [7]: 2%
Population Mitotic Cells (%) [7]: 41%
Population Normal (%) [7]: 81%
Population Pyknosed Nuclei (%) [7]: 17%
Population Tubulin-Different-Phenotype (%) [7]: 3%
Total Cell Count [7]: 249
Population Apoptotic (%) [8]: 33%
Population Fragmented Nuclei (%) [8]: 53%
Population Healthy Nuclei (%) [8]: 36%
Population Hoechst High Intensity Objects (%) [8]: 30%
Population Membrane Permeable-Phenotype (%) [8]: 21%
Population Mitochondria Different-Phenotype (%) [8]: 13%
Population Mitotic Cells (%) [8]: 66%
Population Normal (%) [8]: 69%
Population Pyknosed Nuclei (%) [8]: 9%
Population Tubulin-Different-Phenotype (%) [8]: 17%
Total Cell Count [8]: 91
